According to ChEMBL document CHEMBL3632502, “Bivalent ligands incorporating curcumin and diosgenin as multifunctional compounds against Alzheimer's disease” (Bioorg Med Chem, 2015):
Blank lines part the entries; values can stand above or below the molecule they belong to. Active and inactive are the calls of the source. The calls are words filed in the database; no cut-off is given here.

Columns and labels:
[1] = Neuroprotective activity against tetracycline deficiency-mediated cell viability loss in human MC65 cells after 72 hrs by MTT assay; assay type: functional, cell-based; details: MC65, 72 h
Summary of the method: (§1)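 MC65 cells washed twice in PBS, seeded in Opti-MEM at 4×10^4 cells/well, treated at 37 °C under +TC or −TC for 72 h. MTT (5 mg/mL in PBS) added for 4 h, formazan dissolved in DMSO, A570 read. Viability expressed as percent of +TC control; EC50 from concentration series, SEM.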

[2] = test system: MC65; assay: Effect on tetracycline deficiency-induced total amyloid beta42 level in human MC65 cells at 0.1 to 1 uM after 48 hrs by ELISA; assay type: functional, cell-based
Summary of the method: (§2)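 MC65 cells in Opti-MEM (4×10^4 cells/well) treated at 37 °C under +TC or −TC for 48 h. Conditioned medium captured on BNT77-coated plates overnight at 4 °C, detected with HRP-BA27 (Aβ40) or HRP-BC05 (Aβ42) for 1 h at room temperature, TMB 30 min, A450. Values in pM from Aβ standard calibration curves.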

[3] = test system: MC65; assay: Antioxidant activity in human MC65 cells assessed as decrease in tetracycline deficiency-mediated reactive oxygen species formation at 0.3 uM after 48 hrs by DCFH-DA probe-based flow cytometric analysis; assay type: functional, cell-based
Summary of the method: (§3)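 MC65 cells washed in PBS, resuspended in Opti-MEM, seeded at 2×10^6 cells/well, treated at 37 °C with or without TC (1 μg/mL in culture medium) for 48 h. Harvested cells washed in cold PBS, loaded with 25 μM DCFH-DA in PBS for 1 h in the dark, and analysed by flow cytometry. Fluorescence expressed as percent of control.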

[4] = Metal chelating activity assessed as compound-Fe2+ complex formation at 50 uM after 10 mins by UV-vis spectra analysis; assay type: physicochemical
Summary of the method: (§4)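 Compound (50 μM) mixed with CuSO4, FeCl2 or ZnCl2 (50 μM) in deionized water, kept 10 min at room temperature, then UV absorption spectrum recorded from 200 to 600 nm.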

[5] = target: Amyloid-beta precursor protein (Homo sapiens) (UniProt P05067); assay: Inhibition of amyloid beta42 (unknown origin) aggregation after 48 hrs by ThT assay
Amyloid-beta precursor protein (Homo sapiens), sequence (P05067 whole entry): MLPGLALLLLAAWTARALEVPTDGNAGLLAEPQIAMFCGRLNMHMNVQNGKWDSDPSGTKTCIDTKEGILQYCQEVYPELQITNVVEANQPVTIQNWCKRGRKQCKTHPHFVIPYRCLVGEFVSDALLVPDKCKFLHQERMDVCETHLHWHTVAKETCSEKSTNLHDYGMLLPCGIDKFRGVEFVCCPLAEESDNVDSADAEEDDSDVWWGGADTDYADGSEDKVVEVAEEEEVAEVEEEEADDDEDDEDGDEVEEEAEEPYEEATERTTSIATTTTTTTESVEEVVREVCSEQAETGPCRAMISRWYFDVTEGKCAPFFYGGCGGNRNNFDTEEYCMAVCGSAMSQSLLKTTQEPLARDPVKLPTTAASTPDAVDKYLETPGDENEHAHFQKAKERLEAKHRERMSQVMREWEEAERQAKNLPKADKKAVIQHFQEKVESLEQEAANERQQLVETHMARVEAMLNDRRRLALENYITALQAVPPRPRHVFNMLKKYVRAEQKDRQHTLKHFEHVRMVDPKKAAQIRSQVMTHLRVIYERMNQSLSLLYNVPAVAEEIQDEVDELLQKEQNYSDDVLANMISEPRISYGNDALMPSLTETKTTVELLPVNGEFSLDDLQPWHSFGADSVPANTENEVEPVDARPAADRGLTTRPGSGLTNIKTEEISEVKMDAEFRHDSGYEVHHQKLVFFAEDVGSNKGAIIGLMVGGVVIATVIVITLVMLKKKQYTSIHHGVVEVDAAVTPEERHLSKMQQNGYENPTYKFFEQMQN
Summary of the method: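 Aβ42 (25 μM in PBS pH 7.4, 9 μL) mixed with 1 μL of compound in DMSO (0.01–100 μM solutions), triplicates with solvent control, incubated dark at room temperature 48 h. Then 5 μM ThT in 50 mM glycine pH 8.0 added; fluorescence read at ex 446/em 490 nm, with no-ThT background subtracted.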

[6] = Metal chelating activity assessed as compound-Zn2+ complex formation at 50 uM after 10 mins by UV-vis spectra analysis; assay type: physicochemical; summary of the method: as §4
[7] = (§5) Neuroprotective activity against tetracycline deficiency-mediated cell viability loss in human MC65 cells at 1 uM after 72 hrs by MTT assay relative to control; assay type: functional; summary of the method: as §1
[8] = Metal chelating activity assessed as compound-Cu2+ complex formation at 50 uM after 10 mins by UV-vis spectra analysis; assay type: physicochemical; summary of the method: as §4
[9] = target: Amyloid-beta precursor protein (Homo sapiens) (UniProt P05067); assay: Binding affinity to amyloid beta in human MC65 cells assessed as inhibition of tetracycline deficiency-induced amyloid beta oligomerization after 48 hrs by Western blot analysis; assay type: cell-based
Summary of the method: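 MC65 cells in Opti-MEM (2×10^6 cells/well) treated at 37 °C under +TC or −TC for 48 h, then lysed by sonication in Tricine buffer. Supernatant protein (20.0 μg, Bradford-quantified) run on Tris-Tricine SDS-PAGE and blotted to PVDF. Probed with 6E10 overnight at 4 °C, HRP secondary, chemiluminescence; α-tubulin loading control. Total oligomers quantified, n=6, SEM.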

[10] = test system: MC65; assay: Effect on tetracycline deficiency-induced total amyloid beta40 level in human MC65 cells at 0.1 to 1 uM after 48 hrs by ELISA; assay type: functional, cell-based; summary of the method: as §2
[11] = test system: MC65; assay: Antioxidant activity in human MC65 cells assessed as decrease in tetracycline deficiency-mediated reactive oxygen species formation at 0.1 uM after 48 hrs by DCFH-DA probe-based flow cytometric analysis; assay type: functional, cell-based; summary of the method: as §3
[12] = test system: MC65; assay: as §5; assay type: functional; summary of the method: as §1

- Activity [4]: Not Active
- inhibition [5]: Dose-dependent effect
- Activity [6]: Not Active
- Activity [8]: Not Active
- inhibition [9]: Dose-dependent effect
SMILES: COc1cc(/C=C/C(=O)/C(Cc2cn(CCCCC(=O)NCCOCCOCCOCC(=O)O[C@H]3CC[C@@]4(C)C(=CC[C@H]5[C@@H]6C[C@@H]7O[C@]8(CC[C@@H](C)CO8)[C@@H](C)[C@@H]7[C@@]6(C)CC[C@@H]54)C3)nn2)=C(O)/C=C/c2ccc(O)c(OC)c2)ccc1O
- EC50 [1]: 0.232 µM
- Activity [2]: inactive
- Activity [3]: Active
- Activity [7]: >=80%
- Activity [10]: inactive

SMILES: COc1cc(/C=C/C(=O)/C(Cc2cn(CCCCCCCCCCCC(=O)NCCOCCOCCOCC(=O)O[C@H]3CC[C@@]4(C)C(=CC[C@H]5[C@@H]6C[C@@H]7O[C@]8(CC[C@@H](C)CO8)[C@@H](C)[C@@H]7[C@@]6(C)CC[C@@H]54)C3)nn2)=C(O)/C=C/c2ccc(O)c(OC)c2)ccc1O
- EC50 [1]: 4.62 µM

SMILES: COc1cc(/C=C/C(=O)/C(Cc2cn(CCCCCC(=O)NCCOCCOCCOCC(=O)O[C@H]3CC[C@@]4(C)C(=CC[C@H]5[C@@H]6C[C@@H]7O[C@]8(CC[C@@H](C)CO8)[C@@H](C)[C@@H]7[C@@]6(C)CC[C@@H]54)C3)nn2)=C(O)/C=C/c2ccc(O)c(OC)c2)ccc1O
- EC50 [1]: 0.381 µM
- Activity [7]: >=80%

- Activity [4]: Not Active
- inhibition [5]: Dose-dependent effect
- Activity [6]: Not Active
- Activity [8]: Not Active
- inhibition [9]: Dose-dependent effect
SMILES: COc1cc(/C=C/C(=O)/C(Cc2cn(CCOCCOCCNC(=O)CCC(=O)O[C@H]3CC[C@@]4(C)C(=CC[C@H]5[C@@H]6C[C@@H]7O[C@]8(CC[C@@H](C)CO8)[C@@H](C)[C@@H]7[C@@]6(C)CC[C@@H]54)C3)nn2)=C(O)/C=C/c2ccc(O)c(OC)c2)ccc1O
- EC50 [1]: 0.112 µM
- Activity [2]: inactive
- Activity [11]: Active
- Activity [7]: >=80%
- Activity [10]: inactive

SMILES: COC(=O)CCC(=O)NCCOCCOCCn1cc(C/C(C(=O)/C=C/c2ccc(O)c(OC)c2)=C(O)\C=C\c2ccc(O)c(OC)c2)nn1
- Activity [12]: inactive

SMILES: C[C@@H]1CC[C@@]2(OC1)O[C@H]1C[C@H]3[C@@H]4CC=C5C[C@@H](O)CC[C@]5(C)[C@H]4CC[C@]3(C)[C@H]1[C@@H]2C
- Activity [12]: inactive

SMILES: CC(C)Cc1cn(CCOCCOCCNC(=O)CCC(=O)O[C@H]2CC[C@@]3(C)C(=CC[C@H]4[C@@H]5C[C@@H]6O[C@]7(CC[C@@H](C)CO7)[C@@H](C)[C@@H]6[C@@]5(C)CC[C@@H]43)C2)nn1
- Activity [12]: inactive

SMILES: COc1cc(/C=C/C(=O)/C(Cc2cn(CCCCCCCC(=O)NCCOCCOCCOCC(=O)O[C@H]3CC[C@@]4(C)C(=CC[C@H]5[C@@H]6C[C@@H]7O[C@]8(CC[C@@H](C)CO8)[C@@H](C)[C@@H]7[C@@]6(C)CC[C@@H]54)C3)nn2)=C(O)/C=C/c2ccc(O)c(OC)c2)ccc1O
- EC50 [1]: 1.04 µM
- Activity [7]: >=80%

SMILES: CCCCCC(=O)O[C@H]1CC[C@@]2(C)C(=CC[C@@H]3[C@@H]4C[C@@H]5O[C@]6(CC[C@@H](C)CO6)[C@@H](C)[C@@H]5[C@@]4(C)CC[C@@H]32)C1
- Activity [12]: inactive

SMILES: COc1cc(/C=C/C(=O)/C(Cc2cn(CCCCCCCCCC(=O)NCCOCCOCCOCC(=O)O[C@H]3CC[C@@]4(C)C(=CC[C@H]5[C@@H]6C[C@@H]7O[C@]8(CC[C@@H](C)CO8)[C@@H](C)[C@@H]7[C@@]6(C)CC[C@@H]54)C3)nn2)=C(O)/C=C/c2ccc(O)c(OC)c2)ccc1O
- EC50 [1]: 0.309 µM

SMILES: COc1cc(/C=C/C(=O)CC(=O)/C=C/c2ccc(O)c(OC)c2)ccc1O
- Activity [12]: inactive
